Measured values from ChEMBL document CHEMBL3621046, “Discovery of a potent enoyl-acyl carrier protein reductase (FabI) inhibitor suitable for antistaphylococcal agent” (Bioorg Med Chem Lett, 2015).
Values after ≈ are worked out from the molar mass of the structure shown.

Tests used:
[1] = target: T1, Enoyl-[acyl-carrier-protein] reductase [NADPH] FabI (Staphylococcus aureus, UniProt Q6GI75); test: Inhibition of Staphylococcus aureus FabI assessed as reduction in inhibition of reduction of trans-2-octenoyl N-acetylcysteamine substrate by spectrophotometry
T1 sequence (Q6GI75 whole entry): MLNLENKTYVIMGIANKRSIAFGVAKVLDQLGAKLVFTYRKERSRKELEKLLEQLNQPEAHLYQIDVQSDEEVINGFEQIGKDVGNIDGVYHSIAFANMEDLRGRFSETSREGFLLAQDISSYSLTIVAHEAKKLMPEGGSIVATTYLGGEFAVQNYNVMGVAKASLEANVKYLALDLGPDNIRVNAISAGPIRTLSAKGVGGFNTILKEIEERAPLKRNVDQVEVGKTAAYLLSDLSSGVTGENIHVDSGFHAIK

Staphylococcus aureus [2] = test: Antibacterial activity against Staphylococcus aureus incubated for 18 hrs by agar dilution method; assay type: functional
Staphylococcus aureus [3] = test: Antibacterial activity against methicillin-resistant Staphylococcus aureus incubated for 18 hrs by agar dilution method; assay type: functional
Outline: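 Agar dilution. Strains were grown 18 h at 37 °C with shaking in Fleisch extract broth (beef extract 1%, peptone 1%, NaCl 0.3%, Na₂HPO₄ 0.2%, pH 7.4–7.5), then diluted 100-fold. Plates incubated 37 °C, 18 h. MIC is the lowest concentration preventing growth.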

[4] = AUC (0 to infinity) in ICR mouse at 10 mg/kg, iv after 5 mins to 6 hrs; assay type: ADME, organism-based; design: dose 10 mg/kg, time infinity, route intravenous; settings: in vivo
[5] = AUClast in ICR mouse at 10 mg/kg, iv after 5 mins to 6 hrs; assay type: ADME, organism-based; design: time lower 0.083 hr, dose 10 mg/kg, time upper 6 hr, route intravenous; settings: in vivo
[6] = Terminal half life in ICR mouse at 10 mg/kg, iv after 5 mins to 6 hrs; assay type: ADME, organism-based; settings: in vivo, read-out: beta t1/2
[7] = Clearance in ICR mouse at 10 mg/kg, iv after 5 mins to 6 hrs; assay type: ADME, organism-based; settings: in vivo
[8] = Mean residence time in ICR mouse at 10 mg/kg, iv after 5 mins to 6 hrs; assay type: ADME, organism-based; settings: in vivo
[9] = Volume of distribution at steady state in ICR mouse at 10 mg/kg, iv after 5 mins to 6 hrs; assay type: ADME, organism-based; settings: in vivo, read-out: Vdss
[10] = AUC (0 to infinity) in ICR mouse at 10 mg/kg, po after 5 mins to 6 hrs; assay type: ADME, organism-based; design: dose 10 mg/kg, time infinity, route oral; settings: in vivo
[11] = AUClast in ICR mouse at 10 mg/kg, po after 5 mins to 6 hrs; assay type: ADME, organism-based; design: dose 10 mg/kg, time upper 6 hr, time lower 0.083 hr, route oral; settings: in vivo
[12] = Terminal half life in ICR mouse at 10 mg/kg, po after 5 mins to 6 hrs; assay type: ADME, organism-based; settings: in vivo, read-out: beta t1/2
[13] = Cmax in ICR mouse at 10 mg/kg, po after 5 mins to 6 hrs; assay type: ADME, organism-based; design: dose 10 mg/kg, route oral; settings: in vivo
[14] = Tmax in ICR mouse at 10 mg/kg, po after 5 mins to 6 hrs; assay type: ADME, organism-based; settings: in vivo
[15] = Oral bioavailability in ICR mouse at 10 mg/kg after 5 mins to 6 hrs; assay type: ADME, organism-based; settings: in vivo

Compound | IC50 [1] [nM] | MIC (Staphylococcus aureus [2]) [µg/mL] | MIC (Staphylococcus aureus [3]) [µg/mL] | other results
Cc1ccc(Oc2coc(/C=C/c3ccoc3)cc2=O)c(C)c1 | 2290 | > 20 | – | –
O=c1cc(COc2ccccc2)n(C2CC2)cc1Oc1cccc(Cl)c1Cl | 1500 | 3.12 (≈ 7.77 µM) | 6.25 (≈ 15.5 µM) | –
O=c1cc(COc2ccccc2)[nH]cc1Oc1c(Cl)cccc1Cl | 4980 | 3.12 (≈ 8.63 µM) | 3.12 (≈ 8.63 µM) | –
Cn1cc(Oc2c(Cl)cccc2Cl)c(=O)cc1COc1ccccc1 | 720 | 0.195 (≈ 0.518 µM) | 0.195 (≈ 0.518 µM) | –
O=c1cc(COc2ccccc2)n(C2CC2)cc1Oc1c(Cl)cccc1Cl | 6430 | 3.12 (≈ 7.77 µM) | 3.12 (≈ 7.77 µM) | –
O=c1cc(COc2ccccc2)[nH]cc1Oc1cccc([N+](=O)[O-])c1Cl | 11700 | > 20 | – | –
Cn1cc(Oc2cccc([N+](=O)[O-])c2Cl)c(=O)cc1COc1ccccc1 | 660 | 0.781 (≈ 2.02 µM) | 3.12 (≈ 8.08 µM) | –
O=c1cc(COc2ccccc2)n(C2CC2)cc1Oc1cccc([N+](=O)[O-])c1Cl | 17600 | > 20 | – | –
COCc1cc(=O)c(Oc2ccc(Cl)cc2)co1 | 5200 | 6.25 (≈ 23.4 µM) | – | –
O=c1cc(COc2ccccc2)occ1Oc1ccc(Cl)cc1Cl | 680 | 3.12 (≈ 8.6 µM) | 6.25 (≈ 17.2 µM) | –
Cc1cc(Cl)ccc1Oc1coc(COc2ccccc2)cc1=O | 450 | 1.56 (≈ 4.56 µM) | 6.25 (≈ 18.2 µM) | –
Cc1ccc(Oc2coc(COc3ccccc3)cc2=O)c(C)c1 | 380 | 1.56 (≈ 4.85 µM) | 1.56 (≈ 4.85 µM) | –
O=c1cc(COc2ccccc2)occ1Oc1cccc(Cl)c1Cl | 1250 | 6.25 (≈ 17.2 µM) | 12.5 (≈ 34.4 µM) | –
O=c1cc(COc2ccccc2)occ1Oc1c(Cl)cccc1Cl | 1420 | 6.25 (≈ 17.2 µM) | 12.5 (≈ 34.4 µM) | –
Cc1c(Oc2coc(COc3ccccc3)cc2=O)cccc1[N+](=O)[O-] | 3520 | 12.5 (≈ 35.4 µM) | 12.5 (≈ 35.4 µM) | –
Cc1cc(Cl)ccc1Oc1coc(/C=C/c2ccccc2)cc1=O | 4880 | > 20 | – | –
Cc1cc(Cl)ccc1Oc1coc(/C=C/c2ccoc2)cc1=O | 2450 | > 20 | – | –
Cc1cc(Cl)ccc1Oc1coc(/C=C/c2ccco2)cc1=O | 3890 | > 20 | – | –
Cc1cc(Cl)ccc1Oc1coc(/C=C/c2cccnc2)cc1=O | 2940 | > 20 | – | –
Cc1cc(Cl)ccc1Oc1coc(/C=C/c2ccsc2)cc1=O | 3120 | > 20 | – | –
Cc1cc(Cl)ccc1Oc1coc(/C=C/c2cccs2)cc1=O | 4570 | > 20 | – | –
Cc1cc(Cl)ccc1Oc1coc(/C=C/c2ccc[nH]2)cc1=O | 5820 | > 20 | – | –
CCC/C=C/c1cc(=O)c(Oc2ccc(Cl)cc2C)co1 | 6440 | > 20 | – | –
Cc1cc(Cl)ccc1Oc1coc(/C=C/C(C)C)cc1=O | 5780 | > 20 | – | –
O=c1cc(/C=C/c2ccccc2)occ1Oc1ccc(Cl)cc1Cl | 4530 | > 20 | – | –
O=c1cc(/C=C/c2ccoc2)occ1Oc1ccc(Cl)cc1Cl | 1890 | > 20 | – | –
O=c1cc(/C=C/c2cccnc2)occ1Oc1ccc(Cl)cc1Cl | 2040 | > 20 | – | –

Compound | IC50 [1] [nM] | MIC (Staphylococcus aureus [2]) [µg/mL] | MIC (Staphylococcus aureus [3]) [µg/mL] | other results
Cc1ccc(Oc2coc(/C=C/c3ccccc3)cc2=O)c(C)c1 | 5330 | > 20 | – | –
Cc1ccc(Oc2coc(/C=C/c3cccnc3)cc2=O)c(C)c1 | 3480 | > 20 | – | –
O=c1cc(/C=C/c2ccccc2)occ1Oc1cccc(Cl)c1Cl | 6730 | > 20 | – | –
O=c1cc(/C=C/c2ccoc2)occ1Oc1cccc(Cl)c1Cl | 5680 | > 20 | – | –
O=c1cc(/C=C/c2cccnc2)occ1Oc1cccc(Cl)c1Cl | 3440 | > 20 | – | –
O=c1cc(/C=C/c2ccccc2)occ1Oc1c(Cl)cccc1Cl | 4790 | > 20 | – | –
O=c1cc(/C=C/c2ccoc2)occ1Oc1c(Cl)cccc1Cl | 4120 | > 20 | – | –
O=c1cc(/C=C/c2cccnc2)occ1Oc1c(Cl)cccc1Cl | 3740 | > 20 | – | –
O=c1cc(COc2ccccc2)[nH]cc1Oc1ccc(Cl)cc1Cl | 1820 | 0.781 (≈ 2.16 µM) | 1.56 (≈ 4.32 µM) | –
Cn1cc(Oc2ccc(Cl)cc2Cl)c(=O)cc1COc1ccccc1 | 120 | 0.195 (≈ 0.518 µM) | 0.195 (≈ 0.518 µM) | –
O=c1cc(COc2ccccc2)n(C2CC2)cc1Oc1ccc(Cl)cc1Cl | 480 | 1.56 (≈ 3.89 µM) | 1.56 (≈ 3.89 µM) | –
CCCCn1cc(Oc2ccc(Cl)cc2Cl)c(=O)cc1COc1ccccc1 | 1250 | 6.25 (≈ 14.9 µM) | 6.25 (≈ 14.9 µM) | –
O=c1cc(COc2ccccc2)n(Cc2ccccc2)cc1Oc1ccc(Cl)cc1Cl | 1420 | 6.25 (≈ 13.8 µM) | 12.5 (≈ 27.6 µM) | –
Cc1cc(Cl)ccc1Oc1c[nH]c(COc2ccccc2)cc1=O | 400 | 1.56 (≈ 4.57 µM) | 1.56 (≈ 4.57 µM) | –
Cc1cc(Cl)ccc1Oc1cn(C)c(COc2ccccc2)cc1=O | 110 | 0.098 (≈ 0.275 µM) | 0.098 (≈ 0.275 µM) | –
Cc1cc(Cl)ccc1Oc1cn(C2CC2)c(COc2ccccc2)cc1=O | 470 | 0.391 (≈ 1.02 µM) | 0.781 (≈ 2.05 µM) | –
CCCCn1cc(Oc2ccc(Cl)cc2C)c(=O)cc1COc1ccccc1 | 630 | 3.12 (≈ 7.85 µM) | 3.12 (≈ 7.85 µM) | –
Cc1cc(Cl)ccc1Oc1cn(Cc2ccccc2)c(COc2ccccc2)cc1=O | 650 | 3.12 (≈ 7.24 µM) | 6.25 (≈ 14.5 µM) | –
Cc1ccc(Oc2c[nH]c(COc3ccccc3)cc2=O)c(C)c1 | 1140 | 0.781 (≈ 2.43 µM) | 1.56 (≈ 4.86 µM) | –
Cc1ccc(Oc2cn(C)c(COc3ccccc3)cc2=O)c(C)c1 | 80 | 0.049 (≈ 0.146 µM) | 0.049 (≈ 0.146 µM) | AUC(0-inf) [4]: 5920 ng·h/mL; AUC(0-t) [5]: 5910 ng·h/mL; half-life [6]: 47.9 min; clearance [7]: 28.1 mL/min/kg; MRT [8]: 36.5 min; Vd [9]: 1.03 L/kg; AUC(0-inf) [10]: 2490 ng·h/mL; AUC(0-t) [11]: 2480 ng·h/mL; half-life [12]: 33.9 min; Cmax [13]: 4040 ng/mL; Tmax [14]: 5 min; bioavailability [15]: 41.9%
Cc1ccc(Oc2cn(C3CC3)c(COc3ccccc3)cc2=O)c(C)c1 | 3170 | 0.391 (≈ 1.08 µM) | 1.56 (≈ 4.32 µM) | –
CCCCn1cc(Oc2ccc(C)cc2C)c(=O)cc1COc1ccccc1 | 1000 | 0.781 (≈ 2.07 µM) | 1.56 (≈ 4.14 µM) | –
Cc1ccc(Oc2cn(Cc3ccccc3)c(COc3ccccc3)cc2=O)c(C)c1 | 2690 | 1.56 (≈ 3.8 µM) | 3.12 (≈ 7.59 µM) | –
O=c1cc(COc2ccccc2)[nH]cc1Oc1cccc(Cl)c1Cl | 840 | 1.56 (≈ 4.32 µM) | 1.56 (≈ 4.32 µM) | –
Cn1cc(Oc2cccc(Cl)c2Cl)c(=O)cc1COc1ccccc1 | 220 | 0.195 (≈ 0.518 µM) | 0.195 (≈ 0.518 µM) | –
CC(=O)NC[C@H]1CN(c2ccc(N3CCOCC3)c(F)c2)C(=O)O1 [LINEZOLID] | – | – | 0.781 (≈ 2.32 µM) | –
Oc1cc(Cl)ccc1Oc1ccc(Cl)cc1Cl [TRICLOSAN] | – | 0.391 (≈ 1.35 µM) | – | –
